Results: ChEMBL document CHEMBL1139875, “Discovery of 4-aminobutyric acid derivatives possessing anticonvulsant and antinociceptive activities: a hybrid pharmacophore approach” (2007)
Calls of active or inactive are those of the source. The rule behind the calls is not given here.

Experiments:
Mus musculus [1] = assay: Neurotoxicity in Swiss Albino mouse at 100 mg/kg, ip after 0.5 hr by rotarod test; assay type: functional, organism-based; parameters: dose 100 mg/kg
Method in brief: (§1)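 Swiss mice (20-25 g) are trained on an accelerating rotorod (10 rpm, 3.2 cm rod), then injected i.p. at 30, 100 or 300 mg/kg, with three per group. Neurotoxicity means failure to keep equilibrium for at least 1 min in each of three trials, checked at 0.5 and 4 h. The value reported is the minimum dose affecting half or more of the mice.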

Mus musculus [2] = assay: Anticonvulsant activity in Swiss Albino mouse at 30 mg/kg, ip after 0.5 hr by MES test; assay type: functional, organism-based; parameters: dose 30 mg/kg
Method in brief: (§2)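 Mice (Swiss, 20-25 g) given i.p. doses of 30, 100 and 300 mg/kg under ADD program protocols, three per group, examined at 0.5 and 4 h in MES, scPTZ, scSTY or scPIC seizure tests. Value is the minimum dose protecting half or more of the mice.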

Mus musculus [3] = assay: Anticonvulsant activity in Swiss Albino mouse at 300 mg/kg, ip after 4 hrs by scSTY test; assay type: functional, organism-based; parameters: dose 300 mg/kg; method in brief: as §2
Mus musculus [4] = assay: Anticonvulsant activity in Swiss Albino mouse at 300 mg/kg, ip after 0.5 hr by scPIC test; assay type: functional, organism-based; parameters: dose 300 mg/kg; method in brief: as §2
Mus musculus [5] = assay: Neurotoxicity in Swiss Albino mouse at 100 mg/kg, ip after 4 hrs by rotarod test; assay type: functional, organism-based; parameters: dose 100 mg/kg; method in brief: as §1
Mus musculus [6] = assay: Anticonvulsant activity in Swiss Albino mouse at 300 mg/kg, ip after 4 hrs by scPIC test; assay type: functional, organism-based; parameters: dose 300 mg/kg; method in brief: as §2
Mus musculus [7] = assay: Anticonvulsant activity in Swiss Albino mouse at 300 mg/kg, ip after 0.5 hr by scPTZ test; assay type: functional, organism-based; parameters: dose 300 mg/kg; method in brief: as §2
Mus musculus [8] = assay: Analgesic activity in Swiss Albino mouse assessed as number of acetic acid-induced writhing per 30 min after 100 mg/kg, ip; assay type: functional
Method in brief: (§3)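 Mice in groups of six dosed i.p. at 100 mg/kg, controls receiving 30% v/v PEG 400 in water. Writhing induced by i.p. 0.1 mL of 3% v/v acetic acid 1 h after drug. Writhes (abdominal stretch with at least one hind limb extended) counted over 30 min; % inhibition calculated. Mean ± SEM, Student's t test.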

Mus musculus [9] = assay: Anticonvulsant activity in Swiss Albino mouse at 30 mg/kg, ip after 4 hrs by MES test; assay type: functional, organism-based; parameters: dose 30 mg/kg; method in brief: as §2
Mus musculus [10] = assay: Analgesic activity in Swiss Albino mouse assessed as inhibition of acetic acid-induced writhing responses at 100 mg/kg, ip; assay type: functional; method in brief: as §3
Mus musculus [11] = assay: Anticonvulsant activity in Swiss Albino mouse at 300 mg/kg, ip after 0.5 hr by scSTY test; assay type: functional, organism-based; parameters: dose 300 mg/kg; method in brief: as §2
Rattus norvegicus [12] = assay: Anti-cold allodynia effect in Sprague-Dawley rat SNL model assessed as duration of paw withdrawal 100 mg/kg, ip after 2.5 hrs; assay type: functional; conditions: route intraperitoneal
Method in brief: (§4)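 Left L5 spinal nerve ligation under pentobarbital (65 mg/kg i.p.). Allodynic rats dosed i.p. 100 mg/kg, vehicle 30% v/v PEG 400 in water. Acetone (100-200 µL) misted onto midplantar affected paw after 10 min acclimatization; paw withdrawal duration, mean of three samples at least 3 min apart; n = 4 rats.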

Rattus norvegicus [13] = assay: Effect on spontaneous pain in Sprague-Dawley rat CCI model assessed as duration of paw withdrawal at 100 mg/kg, ip after 2 hrs; assay type: functional; conditions: route intraperitoneal
Method in brief: (§5)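 Unilateral CCI of sciatic nerve (Bennett and Xie) in Sprague-Dawley rats under i.p. pentobarbital sodium (65 mg/kg). Spontaneous pain is scored over 5 min after 10 min acclimatization, as cumulative time the ipsilateral paw is held off the floor. Paw lifts from locomotion or repositioning are excluded. Drug is given at 100 mg/kg i.p. with 30% v/v PEG 400 vehicle. Mean ± SEM, n = 4, compared with predrug by ANOVA/Bonferroni.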

Rattus norvegicus [14] = assay: Anti-dynamic allodynia effect in Sprague-Dawley rat SNL model assessed as latency to paw withdrawal 100 mg/kg, ip after 0.5 hr; assay type: functional; conditions: route intraperitoneal
Method in brief: (§6)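 Left L5 spinal nerve ligation rats, tested preoperatively and 9 days postoperatively, then given 100 mg/kg i.p. (vehicle 30% v/v PEG 400 in water). After 10 min acclimatization, plantar surface of affected paw stroked mildly with a cotton-bud; paw lift response recorded. n = 4; retested 0.5-2.5 h post-dose.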

Rattus norvegicus [15] = assay: Anti-cold allodynia effect in Sprague-Dawley rat SNL model assessed as duration of paw withdrawal 100 mg/kg, ip after 1.5 hrs; assay type: functional; conditions: route intraperitoneal; method in brief: as §4
Rattus norvegicus [16] = assay: Anti-dynamic allodynia effect in Sprague-Dawley rat SNL model assessed as latency to paw withdrawal 100 mg/kg, ip after 2.5 hrs; assay type: functional; conditions: route intraperitoneal; method in brief: as §6
Rattus norvegicus [17] = assay: Anti-dynamic allodynia effect in Sprague-Dawley rat SNL model assessed as latency to paw withdrawal 100 mg/kg, ip after 1 hr; assay type: functional; conditions: route intraperitoneal; method in brief: as §6
Rattus norvegicus [18] = assay: Antihyperalgesic effects in Sprague-Dawley rat SNL model assessed as duration of paw withdrawal at 100 mg/kg, ip after 1.5 hrs, ip; assay type: functional; conditions: route intraperitoneal
Method in brief: (§7)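 L5 SNL rats (n = 4), dosed 100 mg/kg i.p. (vehicle 30% v/v PEG 400 in water). Pin-prick to midplantar ipsilateral left hindpaw; withdrawal duration, mean of three responses; ≥2 s defined abnormal. Mean ± SEM; one-way ANOVA with Bonferroni versus predrug.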

Mus musculus [19] = assay: Neurotoxicity in Swiss Albino mouse at 300 mg/kg, ip after 4 hrs by rotarod test; assay type: functional, organism-based; parameters: dose 300 mg/kg; method in brief: as §1
Rattus norvegicus [20] = assay: Anti-cold allodynia effect in Sprague-Dawley rat SNL model assessed as duration of paw withdrawal 100 mg/kg, ip after 1 hrs; assay type: functional; conditions: route intraperitoneal; method in brief: as §4
Rattus norvegicus [21] = assay: Effect on spontaneous pain in Sprague-Dawley rat CCI model assessed as duration of paw withdrawal at 100 mg/kg, ip after 0.5 hr; assay type: functional; conditions: route intraperitoneal
Method in brief: (§8)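 CCI rats (n = 4) dosed 100 mg/kg i.p. (vehicle 30% v/v PEG 400 in water). After 10 min acclimatization in a cage 5 cm above ground, cumulative time the ipsilateral paw was held off the floor over 5 min recorded, excluding locomotion lifts. Mean ± SEM; ANOVA/Bonferroni versus predrug.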

Rattus norvegicus [22] = assay: Anti-dynamic allodynia effect in Sprague-Dawley rat SNL model assessed as latency to paw withdrawal 100 mg/kg, ip after 2 hrs; assay type: functional; conditions: route intraperitoneal; method in brief: as §6
Rattus norvegicus [23] = assay: Anti-cold allodynia effect in Sprague-Dawley rat SNL model assessed as duration of paw withdrawal 100 mg/kg, ip after 0.5 hr; assay type: functional; conditions: route intraperitoneal; method in brief: as §4
Mus musculus [24] = assay: Anticonvulsant activity in Swiss Albino mouse at 300 mg/kg, ip after 4 hrs by MES test; assay type: functional, organism-based; parameters: dose 300 mg/kg; method in brief: as §2
Rattus norvegicus [25] = species on record: Rattus norvegicus; assay: Anti-dynamic allodynic effect in Sprague-Dawley rat CCI model assessed as latency to paw withdrawal after 2 hr; assay type: functional
Method in brief: (§9)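 Rats with sciatic nerve chronic constriction injury (pentobarbital 65 mg/kg i.p. anaesthesia), baseline and day 9 testing, then drug per randomization table. After 10 min acclimatization, affected plantar surface stroked mildly with a cotton-bud; paw lift recorded. n = 4; retested 0.5-2.5 h post-dose.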

Rattus norvegicus [26] = species on record: Rattus norvegicus; assay: Anti-dynamic allodynic effect in Sprague-Dawley rat CCI model assessed as latency to paw withdrawal after 1 hr; assay type: functional; method in brief: as §9
Rattus norvegicus [27] = assay: Anti-cold allodynia effect in Sprague-Dawley rat SNL model assessed as duration of paw withdrawal 100 mg/kg, ip after 2 hrs; assay type: functional; conditions: route intraperitoneal; method in brief: as §4
Rattus norvegicus [28] = assay: Antihyperalgesic effects in Sprague-Dawley rat SNL model assessed as duration of paw withdrawal at 100 mg/kg, ip after 2 hrs, ip; assay type: functional; conditions: route intraperitoneal; method in brief: as §7
Mus musculus [29] = assay: Anticonvulsant activity in Swiss Albino mouse at 300 mg/kg, ip after 0.5 hr by MES test; assay type: functional, organism-based; parameters: dose 300 mg/kg; method in brief: as §2
Rattus norvegicus [30] = species on record: Rattus norvegicus; assay: Anti-dynamic allodynic effect in Sprague-Dawley rat CCI model assessed as latency to paw withdrawal after 1.5 hr; assay type: functional; method in brief: as §9
Rattus norvegicus [31] = assay: Effect on spontaneous pain in Sprague-Dawley rat CCI model assessed as duration of paw withdrawal at 100 mg/kg, ip after 1 hr; assay type: functional; conditions: route intraperitoneal; method in brief: as §8
Rattus norvegicus [32] = assay: Antihyperalgesic effects in Sprague-Dawley rat SNL model assessed as duration of paw withdrawal at 100 mg/kg, ip after 0.5 hr, ip; assay type: functional; conditions: route intraperitoneal; method in brief: as §7
Rattus norvegicus [33] = species on record: Rattus norvegicus; assay: Anti-dynamic allodynic effect in Sprague-Dawley rat CCI model assessed as latency to paw withdrawal after 2.5 hr; assay type: functional; method in brief: as §9
Rattus norvegicus [34] = assay: Anti-dynamic allodynia effect in Sprague-Dawley rat SNL model assessed as latency to paw withdrawal 100 mg/kg, ip after 1.5 hrs; assay type: functional; conditions: route intraperitoneal; method in brief: as §6
Mus musculus [35] = assay: Neurotoxicity in Swiss Albino mouse at 300 mg/kg, ip after 0.5 hr by rotarod test; assay type: functional, organism-based; parameters: dose 300 mg/kg; method in brief: as §1
Rattus norvegicus [36] = species on record: Rattus norvegicus; assay: Anti-dynamic allodynic effect in Sprague-Dawley rat CCI model assessed as latency to paw withdrawal after 0.5 hr; assay type: functional; method in brief: as §9
Rattus norvegicus [37] = assay: Antihyperalgesic effects in Sprague-Dawley rat SNL model assessed as duration of paw withdrawal at 100 mg/kg, ip after 1 hr, ip; assay type: functional; conditions: route intraperitoneal; method in brief: as §7
Mus musculus [38] = assay: Anticonvulsant activity in Swiss Albino mouse at 100 mg/kg, ip after 0.5 hr by scSTY test; assay type: functional, organism-based; parameters: dose 100 mg/kg; method in brief: as §2
Rattus norvegicus [39] = assay: Antihyperalgesic effects in Sprague-Dawley rat SNL model assessed as duration of paw withdrawal at 100 mg/kg, ip after 2.5 hrs, ip; assay type: functional; conditions: route intraperitoneal; method in brief: as §7
Rattus norvegicus [40] = assay: Effect on spontaneous pain in Sprague-Dawley rat CCI model assessed as duration of paw withdrawal at 100 mg/kg, ip after 2.5 hrs; assay type: functional; conditions: route intraperitoneal; method in brief: as §5
Rattus norvegicus [41] = assay: Effect on spontaneous pain in Sprague-Dawley rat CCI model assessed as duration of paw withdrawal at 100 mg/kg, ip after 1.5 hrs; assay type: functional; conditions: route intraperitoneal; method in brief: as §5

## O=C1NC(=O)C(c2ccccc2)(c2ccccc2)N1
Mus musculus [1]
  Activity: Active
Mus musculus [2]
  Activity: Active
Mus musculus [3]
  Activity: inactive
Mus musculus [4]
  Activity: inactive
Mus musculus [5]
  Activity: Active
Mus musculus [6]
  Activity: inactive
Mus musculus [7]
  Activity: inactive
Mus musculus [8]
  Activity: inactive
Mus musculus [9]
  Activity: Active
Mus musculus [10]
  Activity: inactive
Mus musculus [11]
  Activity: inactive

## C/C(=N\NC(=O)NCCCC(=O)O)c1ccccc1
Rattus norvegicus [12]
  Activity: 4.8 s
Rattus norvegicus [13]
  Activity: 12.9 s
Rattus norvegicus [14]
  Activity: 8.7 s
Rattus norvegicus [15]
  Activity: 11.7 s
Rattus norvegicus [16]
  Activity: 11.88 s
Mus musculus [3]
  Activity: Active
Rattus norvegicus [17]
  Activity: 7.2 s
Mus musculus [4]
  Activity: Active
Rattus norvegicus [18]
  Activity: 18.7 s
Mus musculus [19]
  Activity: inactive
Rattus norvegicus [20]
  Activity: 12.8 s
Rattus norvegicus [21]
  Activity: 13.2 s
Rattus norvegicus [22]
  Activity: 12.2 s
Rattus norvegicus [23]
  Activity: 17.9 s
Mus musculus [24]
  Activity: inactive
Rattus norvegicus [25]
  Activity: 12.1 s
Rattus norvegicus [26]
  Activity: 10.2 s
Rattus norvegicus [27]
  Activity: 10.9 s
Rattus norvegicus [28]
  Activity: 16.7 s
Mus musculus [6]
  Activity: Active
Mus musculus [29]
  Activity: inactive
Rattus norvegicus [30]
  Activity: 13.3 s
Rattus norvegicus [31]
  Activity: 18.8 s
Mus musculus [7]
  Activity: inactive
Rattus norvegicus [32]
  Activity: 23.2 s
Mus musculus [8]; route intraperitoneal
  Activity: 33.7
Mus musculus [10]; route intraperitoneal
  inhibition in vivo at 100 mg/kg: 82%
Rattus norvegicus [33]
  Activity: 14.5 s
Rattus norvegicus [34]
  Activity: 9.2 s
Mus musculus [35]
  Activity: inactive
Rattus norvegicus [36]
  Activity: 14.8 s
Rattus norvegicus [37]
  Activity: 27.6 s
Mus musculus [38]
  Activity: Active
Rattus norvegicus [39]
  Activity: 17.3 s
Rattus norvegicus [40]
  Activity: 10.6 s
Rattus norvegicus [41]
  Activity: 18.3 s
